{"source": "paper PMC4339026", "about": "(Biopolymers, 2014)", "assay_type_in_all_cases": "biochemical", "key": {"MMP-9": {"target": "MMP-9 (Homo sapiens, UniProt P14780)", "sequence (P14780 94-707, species assumed)": "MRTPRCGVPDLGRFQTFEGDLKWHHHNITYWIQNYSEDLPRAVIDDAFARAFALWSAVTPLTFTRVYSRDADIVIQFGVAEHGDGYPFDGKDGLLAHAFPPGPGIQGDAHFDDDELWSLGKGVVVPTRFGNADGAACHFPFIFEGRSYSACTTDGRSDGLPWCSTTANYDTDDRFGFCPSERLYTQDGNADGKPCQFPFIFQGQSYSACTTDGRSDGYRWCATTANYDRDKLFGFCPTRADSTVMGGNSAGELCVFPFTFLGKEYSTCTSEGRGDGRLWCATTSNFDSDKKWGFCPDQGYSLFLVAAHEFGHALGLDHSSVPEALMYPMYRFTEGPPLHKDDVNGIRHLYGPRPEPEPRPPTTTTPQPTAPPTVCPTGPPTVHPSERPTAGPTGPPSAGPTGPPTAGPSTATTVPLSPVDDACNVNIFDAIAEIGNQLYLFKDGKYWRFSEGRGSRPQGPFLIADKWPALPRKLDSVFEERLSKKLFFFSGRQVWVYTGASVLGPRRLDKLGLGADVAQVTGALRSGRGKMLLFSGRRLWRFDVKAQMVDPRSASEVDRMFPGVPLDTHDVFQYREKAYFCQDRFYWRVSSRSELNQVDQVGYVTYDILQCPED", "assay": "Selectivity testing against zinc metalloproteases: MMP-9", "conditions": "read-out: IC50 MMP-9; n = 3 Mean ± SD"}, "ADAM10": {"target": "T1, ADAM10 (Homo sapiens, UniProt O14672)", "T1 sequence (O14672 214-748)": "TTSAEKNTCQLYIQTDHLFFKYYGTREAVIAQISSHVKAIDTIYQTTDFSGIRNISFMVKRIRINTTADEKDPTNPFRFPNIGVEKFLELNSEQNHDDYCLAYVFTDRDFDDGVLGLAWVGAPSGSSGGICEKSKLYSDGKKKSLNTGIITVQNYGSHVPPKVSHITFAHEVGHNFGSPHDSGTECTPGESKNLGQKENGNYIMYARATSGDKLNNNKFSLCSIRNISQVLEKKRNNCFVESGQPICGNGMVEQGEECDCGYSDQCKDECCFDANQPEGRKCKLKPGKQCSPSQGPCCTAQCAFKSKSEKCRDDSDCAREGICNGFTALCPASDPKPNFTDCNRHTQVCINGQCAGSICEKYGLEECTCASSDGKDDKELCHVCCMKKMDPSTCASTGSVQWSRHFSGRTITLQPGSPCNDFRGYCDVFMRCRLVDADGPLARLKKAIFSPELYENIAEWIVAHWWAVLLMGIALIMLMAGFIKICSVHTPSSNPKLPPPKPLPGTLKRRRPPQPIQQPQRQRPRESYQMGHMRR", "assay": "Selectivity testing against zinc metalloproteases: ADAM10", "conditions": "read-out: IC50 ADAM10; n = 3 Mean ± SD"}, "MMP-1": {"target": "T2, MMP-1 (Homo sapiens, UniProt P03956)", "T2 sequence (P03956 100-469)": "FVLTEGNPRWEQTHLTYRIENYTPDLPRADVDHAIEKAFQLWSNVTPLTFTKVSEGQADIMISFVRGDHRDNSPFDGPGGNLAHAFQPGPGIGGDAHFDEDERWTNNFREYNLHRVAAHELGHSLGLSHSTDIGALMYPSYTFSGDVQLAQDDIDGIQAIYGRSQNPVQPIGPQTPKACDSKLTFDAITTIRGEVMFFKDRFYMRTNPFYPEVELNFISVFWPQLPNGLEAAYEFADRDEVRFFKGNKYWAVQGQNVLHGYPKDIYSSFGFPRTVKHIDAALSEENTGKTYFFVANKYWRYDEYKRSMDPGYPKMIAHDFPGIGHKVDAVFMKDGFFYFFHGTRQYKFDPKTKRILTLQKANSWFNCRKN", "assay": "Selectivity testing against zinc metalloproteases: MMP-1", "conditions": "read-out: IC50 MMP-1; n = 3 Mean ± SD"}, "MMP-13": {"target": "MMP-13 (Homo sapiens, UniProt P45452)", "assay": "Selectivity testing against zinc metalloproteases: MMP-13", "conditions": "read-out: IC50 MMP-13; n = 3 Mean ± SD"}, "ADAM17": {"target": "ADAM17 (Homo sapiens, UniProt P78536)", "sequence (P78536 215-824, species assumed)": "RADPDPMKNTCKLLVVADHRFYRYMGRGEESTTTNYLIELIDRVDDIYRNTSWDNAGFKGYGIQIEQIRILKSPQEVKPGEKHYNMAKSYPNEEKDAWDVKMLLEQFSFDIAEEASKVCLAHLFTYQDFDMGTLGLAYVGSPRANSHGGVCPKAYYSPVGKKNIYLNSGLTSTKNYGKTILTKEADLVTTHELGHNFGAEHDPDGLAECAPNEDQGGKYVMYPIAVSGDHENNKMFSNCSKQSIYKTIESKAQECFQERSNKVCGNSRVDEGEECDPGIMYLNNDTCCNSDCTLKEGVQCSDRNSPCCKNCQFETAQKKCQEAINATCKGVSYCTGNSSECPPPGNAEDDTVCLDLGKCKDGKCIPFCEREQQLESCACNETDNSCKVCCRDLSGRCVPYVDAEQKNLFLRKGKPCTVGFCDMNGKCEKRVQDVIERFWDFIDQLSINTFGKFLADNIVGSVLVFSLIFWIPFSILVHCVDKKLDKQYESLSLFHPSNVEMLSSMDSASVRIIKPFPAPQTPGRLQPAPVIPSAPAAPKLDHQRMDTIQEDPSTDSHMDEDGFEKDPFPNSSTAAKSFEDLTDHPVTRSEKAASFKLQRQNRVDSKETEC", "assay": "Selectivity testing against zinc metalloproteases: ADAM17", "conditions": "read-out: IC50 ADAM17; n = 3 Mean ± SD"}, "meprin β [1]": {"target": "T3, meprin β (Homo sapiens, UniProt Q16820)", "T3 sequence (Q16820 62-614 limits assumed)": "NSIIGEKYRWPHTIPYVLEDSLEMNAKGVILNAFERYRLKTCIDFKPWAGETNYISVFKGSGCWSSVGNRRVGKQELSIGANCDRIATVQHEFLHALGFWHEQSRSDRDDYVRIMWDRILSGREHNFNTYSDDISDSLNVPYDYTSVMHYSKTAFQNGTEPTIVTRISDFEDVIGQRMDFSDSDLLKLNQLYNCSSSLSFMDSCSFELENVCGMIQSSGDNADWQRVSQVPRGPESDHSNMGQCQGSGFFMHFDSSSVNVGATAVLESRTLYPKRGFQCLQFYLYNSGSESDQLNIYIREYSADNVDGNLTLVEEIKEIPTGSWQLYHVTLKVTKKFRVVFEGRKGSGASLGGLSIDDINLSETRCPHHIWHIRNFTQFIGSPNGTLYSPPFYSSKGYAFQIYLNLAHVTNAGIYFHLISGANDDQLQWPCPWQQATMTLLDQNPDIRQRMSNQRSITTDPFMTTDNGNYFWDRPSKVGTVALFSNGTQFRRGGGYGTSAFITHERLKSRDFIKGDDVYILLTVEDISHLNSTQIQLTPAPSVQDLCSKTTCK", "assay": "Meprin β LOPAC pilot screen", "conditions": "18 μM"}, "meprin β [2]": {"target": "T3, meprin β", "assay": "Meprin β HTS FRET assay, dose response", "conditions": "dose response experiment, data not shown", "in_short": "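Trypsin-activated meprin β (trypsin removed on immobilized ovomucoid) in 50 mM Hepes, 0.01% Brij-35, pH 7.5, added as 2x (0.15 nM) solution. Pin-transferred inhibitor was preincubated 30 min at RT. 2x (20 μM) (MCA)-EDEDED-(K-ε-DNP) was then added, run 1 h at RT, and read at ex 324/em 393 nm. A 3-fold dilution series was run in quadruplicate, and % inhibition was fitted with a 4-parameter equation. DMSO final was 0.1% or 1.0%.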"}, "MMP-2": {"target": "T4, MMP-2 (Homo sapiens, UniProt P08253)", "T4 sequence (P08253 110-660)": "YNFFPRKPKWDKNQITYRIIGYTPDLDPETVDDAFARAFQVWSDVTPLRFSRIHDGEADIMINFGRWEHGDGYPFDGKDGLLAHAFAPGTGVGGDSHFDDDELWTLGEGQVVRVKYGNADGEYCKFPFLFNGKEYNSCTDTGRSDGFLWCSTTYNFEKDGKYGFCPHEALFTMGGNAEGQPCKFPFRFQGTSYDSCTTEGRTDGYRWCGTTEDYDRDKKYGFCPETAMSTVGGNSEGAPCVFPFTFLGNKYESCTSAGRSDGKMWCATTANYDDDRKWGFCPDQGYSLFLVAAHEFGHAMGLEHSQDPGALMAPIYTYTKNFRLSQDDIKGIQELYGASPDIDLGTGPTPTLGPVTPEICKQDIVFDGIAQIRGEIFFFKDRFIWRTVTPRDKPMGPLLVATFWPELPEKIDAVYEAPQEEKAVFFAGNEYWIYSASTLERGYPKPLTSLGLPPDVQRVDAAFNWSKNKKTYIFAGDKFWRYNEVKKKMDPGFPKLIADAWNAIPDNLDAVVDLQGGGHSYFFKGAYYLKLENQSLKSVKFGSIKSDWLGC", "assay": "Selectivity testing against zinc metalloproteases: MMP-2", "conditions": "read-out: IC50 MMP-2; n = 3 Mean ± SD"}, "meprin α": {"target": "T5, meprin α (Homo sapiens, UniProt Q16819)", "T5 sequence (Q16819 66-653 limits assumed)": "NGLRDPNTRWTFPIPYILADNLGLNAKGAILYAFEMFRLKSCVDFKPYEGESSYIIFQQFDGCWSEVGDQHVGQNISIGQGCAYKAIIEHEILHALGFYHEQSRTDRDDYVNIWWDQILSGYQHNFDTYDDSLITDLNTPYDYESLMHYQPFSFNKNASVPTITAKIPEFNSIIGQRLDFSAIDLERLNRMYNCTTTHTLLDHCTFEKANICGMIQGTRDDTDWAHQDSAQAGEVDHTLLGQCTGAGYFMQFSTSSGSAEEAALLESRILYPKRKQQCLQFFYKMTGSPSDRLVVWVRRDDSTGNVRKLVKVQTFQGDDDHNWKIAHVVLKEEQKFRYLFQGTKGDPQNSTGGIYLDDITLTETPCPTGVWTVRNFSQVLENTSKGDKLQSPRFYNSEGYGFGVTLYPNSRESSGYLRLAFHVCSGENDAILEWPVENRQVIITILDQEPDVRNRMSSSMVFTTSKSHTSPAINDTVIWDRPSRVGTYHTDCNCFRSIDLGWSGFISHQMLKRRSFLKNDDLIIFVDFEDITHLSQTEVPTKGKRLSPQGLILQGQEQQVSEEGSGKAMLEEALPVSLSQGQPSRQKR", "assay": "Meprin α HTS FRET assay, dose response", "conditions": "read-out: IC50 Meprin α; selectivity testing; n = 3 Mean ± SD", "in_short": "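Recombinant human Strep-tagged meprin α was expressed in baculovirus-infected BTI-TN-5B1-4 cells, trypsin-activated, then freed of trypsin. It was used as a 2x solution at 2.6 nM in 50 mM Hepes, 0.01% Brij-35, pH 7.5. Test compound was pre-incubated 30 min at RT, then 2x (MCA)-YVADAPK-(K-ε-DNP) at 20 μM was added for 1 h at RT. Read at ex 324/em 393 nm. 3-fold dilutions in quadruplicate; 4-parameter fit; 0.1% or 1.0% DMSO.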"}}, "data": [{"smiles": "N.N.[Cl][Pt][Cl]", "note": "[Cisplatin, cisplatin]", "values": [{"measurement": "IC50", "setting": "MMP-9", "result": "13.9 ± 2.1", "unit": "µM"}, {"measurement": "IC50", "setting": "ADAM10", "result": "4.2 ± 0.2", "unit": "µM"}, {"measurement": "IC50", "setting": "MMP-1", "result": "5.1 ± 0.5", "unit": "µM"}, {"measurement": "IC50", "setting": "MMP-13", "result": "> 100", "unit": "µM"}, {"measurement": "IC50", "setting": "ADAM17", "result": "5.1 ± 0.4", "unit": "µM"}, {"measurement": "% inhibition meprin β in pilot screen", "setting": "meprin β [1]", "result": "negative inhibition values"}, {"measurement": "meprin β LOPAC pilot screen outcome", "setting": "meprin β [1]; hit cutoff 25% inhibition", "result": "selective hits"}, {"measurement": "meprin β dose response behaviour", "setting": "meprin β [2]", "result": "dose dependent negative inhibition"}, {"measurement": "IC50", "setting": "MMP-2", "result": "5.1 ± 0.6", "unit": "µM"}, {"measurement": "IC50", "setting": "meprin α", "result": "> 100", "unit": "µM"}]}]}
